# Assay results published in ChEMBL document CHEMBL1137294, “Adenosine mimetics as inhibitors of NAD+-dependent histone deacetylases, from kinase to sirtuin inhibition” (J Med Chem, 2006).
# Activity calls are given as the source filed them. The calls are words filed in the database; no cut-off is given here.
# What was measured:
# [1] = molecular target: T1, NAD-dependent protein deacetylase sirtuin-2 (Homo sapiens, UniProt Q8IXJ6); test: Inhibition of human recombinant SIRT2
# T1 sequence (Q8IXJ6 whole entry): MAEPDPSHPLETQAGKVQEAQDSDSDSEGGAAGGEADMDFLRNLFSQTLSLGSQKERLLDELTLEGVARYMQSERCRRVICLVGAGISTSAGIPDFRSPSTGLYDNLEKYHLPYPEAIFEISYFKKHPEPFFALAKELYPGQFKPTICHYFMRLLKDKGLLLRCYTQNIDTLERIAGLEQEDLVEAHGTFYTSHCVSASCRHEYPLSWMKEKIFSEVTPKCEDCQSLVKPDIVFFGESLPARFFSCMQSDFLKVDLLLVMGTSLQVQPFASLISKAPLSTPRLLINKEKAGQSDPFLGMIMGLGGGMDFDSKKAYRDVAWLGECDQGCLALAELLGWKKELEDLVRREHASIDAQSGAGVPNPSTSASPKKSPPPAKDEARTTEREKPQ
# Outline: (§1)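 Homogeneous fluorescent deacetylase assay with recombinant SIRT1 or SIRT2 (SIRT2 full-length, N-terminal His6, expressed in E. coli BL21). Inhibition taken from remaining substrate versus no-inhibitor control. Run at least in duplicate, inhibitors added from DMSO stocks.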
# [2] = molecular target: T2, NAD-dependent protein deacetylase sirtuin-1 (Homo sapiens) (UniProt Q96EB6); test: Inhibition of human SIRT1 at 50 uM
# T2 sequence (whole entry): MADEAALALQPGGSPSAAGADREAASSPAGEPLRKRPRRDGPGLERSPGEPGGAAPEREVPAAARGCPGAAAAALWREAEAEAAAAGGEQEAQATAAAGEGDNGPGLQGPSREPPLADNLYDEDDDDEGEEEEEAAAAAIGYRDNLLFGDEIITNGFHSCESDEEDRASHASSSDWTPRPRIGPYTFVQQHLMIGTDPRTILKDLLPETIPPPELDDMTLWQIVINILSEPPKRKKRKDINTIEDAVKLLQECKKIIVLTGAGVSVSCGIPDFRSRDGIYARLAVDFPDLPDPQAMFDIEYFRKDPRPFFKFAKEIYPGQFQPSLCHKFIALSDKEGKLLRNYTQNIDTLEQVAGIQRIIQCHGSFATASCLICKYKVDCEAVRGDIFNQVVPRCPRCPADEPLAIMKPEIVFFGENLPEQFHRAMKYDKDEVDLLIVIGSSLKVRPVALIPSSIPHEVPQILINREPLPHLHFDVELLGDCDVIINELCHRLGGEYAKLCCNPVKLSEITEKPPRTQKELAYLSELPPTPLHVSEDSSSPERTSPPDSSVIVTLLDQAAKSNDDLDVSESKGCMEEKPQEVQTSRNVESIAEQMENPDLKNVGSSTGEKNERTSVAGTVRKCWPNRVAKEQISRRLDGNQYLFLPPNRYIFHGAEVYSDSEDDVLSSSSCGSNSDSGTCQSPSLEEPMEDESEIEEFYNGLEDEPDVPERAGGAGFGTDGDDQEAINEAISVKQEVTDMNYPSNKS
# Outline: (§2)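 Homogeneous fluorescent deacetylase assay with recombinant SIRT1 or SIRT2 (SIRT2 full-length, N-terminal His6, expressed in E. coli BL21). Reaction held ZMAL substrate 10.5 µM and NAD+ 500 µM, run 4 h at 37 °C. Deacetylated product developed by tryptic digest; fluorescence read at ex 390/em 460 nm. Inhibition taken from remaining substrate versus no-inhibitor control. Run at least in duplicate, inhibitors added from DMSO stocks.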
# [3] = molecular target: T3, NAD-dependent protein deacetylase sirtuin-2 (Homo sapiens) (UniProt Q8IXJ6); test: Inhibition of SIRT2 in A549 cells assessed as ability to induce hyperacetylation of tubulin by Western blot analysis at 0.1 uM; assay type: cell-based
# T3 sequence (whole entry): T1 sequence (Q8IXJ6 whole entry)
# Outline: (§3)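 A549 human lung carcinoma cells grown in DMEM with 10% FBS, penicillin-streptomycin and 2 mM L-glutamine. Plated 1 day before treatment, then exposed to compound for 6 h. Cells washed with PBS and lysed in buffer containing 400 nM TSA. Lysates run on 10% SDS-PAGE and western blotted for acetylated alpha-tubulin against total alpha-tubulin.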
# [4] = molecular target: T3, NAD-dependent protein deacetylase sirtuin-2 (Homo sapiens); test: Inhibition of human recombinant SIRT2 at 12.5 uM; outline: as §1
# [5] = molecular target: T3, NAD-dependent protein deacetylase sirtuin-2 (Homo sapiens); test: Inhibition of SIRT2 in A549 cells assessed as ability to induce hyperacetylation of tubulin by Western blot analysis; assay type: cell-based; outline: as §3
# [6] = molecular target: T4, NAD-dependent protein deacetylase sirtuin-1 (Homo sapiens, UniProt Q96EB6); test: Inhibition of human SIRT1 by fluorescent deacetylase assay; outline: as §2
# T4 sequence (Q96EB6 whole entry): T2 sequence (whole entry)
# [7] = molecular target: T4, NAD-dependent protein deacetylase sirtuin-1; test: Inhibition of human SIRT1 by radioactive deacetylase assay
# Outline: (§4)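 Radioactive deacetylase assay with recombinant SIRT1 or SIRT2. Substrate was [3H]-acetylated histone H4 N-terminal peptide (residues 1-25). Released [3H]acetic acid quantified by scintillation counting.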
# [8] = molecular target: T1, NAD-dependent protein deacetylase sirtuin-2; test: Inhibition of human recombinant SIRT2 by fluorescent deacetylase assay; outline: as §1
# [9] = molecular target: T1, NAD-dependent protein deacetylase sirtuin-2; test: Inhibition of human recombinant SIRT2 by radioactive deacetylase assay; outline: as §4
# [10] = molecular target: T4, NAD-dependent protein deacetylase sirtuin-1; test: Inhibition of human SIRT1; outline: as §1
# [11] = molecular target: T3, NAD-dependent protein deacetylase sirtuin-2 (Homo sapiens); test: Inhibition of human recombinant SIRT2 at 50 uM
# Outline: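 N-terminally His6-tagged full-length human SIRT2, expressed in E. coli BL21. Homogeneous fluorescent deacetylase assay with ZMAL substrate (10.5 µM) and NAD+ (500 µM), 4 h at 37 °C. Inhibitor was added from DMSO stock. After stopping, a tryptic digest developed the fluorophore (ex 390/em 460 nm). Inhibition was taken from remaining substrate versus an uninhibited control, run at least in duplicate.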
smiles,measurement,setting,value
O=C1NC(=O)C(c2cn(CCOC(CCO)C3COC4(CCCCC4)O3)c3ccccc23)=C1c1c[nH]c2ccccc12 (stereo unspecified),IC50,[1],2.8 µM
same,inhibition,[2],77.5%
Cn1c2ccccc2c2c3c(c4c5ccccc5n(CCC#N)c4c21)CNC3=O [GO-6976],IC50,[1],> 100 µM
CC(/C=C/C(=O)NO)=C\[C@@H](C)C(=O)c1ccc(N(C)C)cc1,Activity,[3],Active
O=C1NC(=O)C(c2c[nH]c3ccccc23)=C1c1c[nH]c2ccccc12 [RO-316233],IC50,[1],4.7 µM
same,inhibition,[2],52.7%
O=C1NC(=O)C(c2c[nH]c3cccc(F)c23)=C1c1cn(CCOC(CCO)C(O)CO)c2ccccc12 (stereo unspecified),IC50,[1],9.5 µM
same,inhibition,[2],29.9%
CN(C)C[C@H]1OCCn2cc(c3ccccc32)C2=C(C(=O)NC2=O)c2cn(c3cccc(F)c23)C[C@H]1F,IC50,[1],> 50 µM
same,Activity,[2],inactive
O=C1Cc2c([nH]c3ccc(Br)cc23)-c2ccccc2N1 [KENPAULLONE],IC50,[1],> 100 µM
C=CC(=O)c1ccc2ccccc2c1,inhibition,[4],> 60%
O=C1Cc2c([nH]c3ccccc23)-c2ccccc2N1 [PAULLONE],Activity,[5],Active
same,IC50,[6],50 µM
same,inhibition,[2],49.4%
same,IC50,[7],8 µM
CN1C(=O)C(c2cn(CCCCCCCO)c3ccccc23)=C(c2cn(CCCCCCCO)c3ccccc23)C1=O,IC50,[1],> 100 µM
CN(C)CCCn1cc(C2=C(c3c[nH]c4ccccc34)C(=O)NC2=O)c2ccccc21 [GF-109203],inhibition,[4],> 60%
same,IC50,[8],7.3 µM
same,IC50,[1],7.3 µM
same,IC50,[9],11.7 µM
same,IC50,[6],> 50 µM
same,IC50,[10],> 50 µM
same,IC50,[7],23 µM
CC(=O)c1c(O)c(C)c(O)c(Cc2c(O)c3c(c(C(=O)/C=C/c4ccccc4)c2O)OC(C)(C)C=C3)c1O,inhibition,[4],> 60%
CCCCCCCn1cc(C2=C(c3cn(CCCCCCC)c4ccccc34)C(=O)N(C)C2=O)c2ccccc21,IC50,[1],> 100 µM
COCc1cc(-c2c(COC)cc(O)c(O)c2O)c(O)c(O)c1O,inhibition,[4],> 60%
O=C1C(c2c[nH]c3ccccc23)=C(c2c[nH]c3ccccc23)C(=O)N1Cc1ccccc1,IC50,[1],40 µM
CN1C(=O)C(c2c[nH]c3ccccc23)=C(c2c[nH]c3ccccc23)C1=O,IC50,[8],33 µM
same,IC50,[1],33 µM
same,IC50,[9],24.1 µM
same,IC50,[6],> 50 µM
same,IC50,[10],> 50 µM
same,IC50,[7],15.7 µM
O=C1NC(=O)C(c2c[nH]c3cccc(F)c23)=C1c1cn(CCOC(CCO)C2COC3(CCCCC3)O2)c2ccccc12 (stereo unspecified),IC50,[1],2.5 µM
same,inhibition,[2],71.9%
CN[C@@H]1C[C@H]2O[C@@](C)([C@@H]1OC)n1c3ccccc3c3c4c(c5c6ccccc6n2c5c31)C(=O)NC4,Activity,[11],inactive
NC(=O)c1cccnc1,inhibition,[2],10.6%
O=C1NC(=O)C2=C1c1cn(c3ccccc13)CCOC(C(O)CO)CCn1cc2c2c(F)cccc21 (stereo unspecified),IC50,[1],> 50 µM
same,Activity,[2],inactive
O=Nc1c(-c2c(O)[nH]c3ccccc23)[nH]c2ccccc12,inhibition,[4],> 60%
Oc1cc(O)cc(/C=C/c2ccc(O)c(O)c2)c1,inhibition,[4],> 60%
ONC1=Nc2ccccc2-c2[nH]c3ccc(Br)cc3c2C1,inhibition,[11],43.1%
COC(=O)/C=C/c1cc(O)ccc1O,inhibition,[4],> 60%
O=C1NC(=O)C2=C1c1cn(c3ccccc13)CC[C@@H](C1COC3(CCCCC3)O1)OCCn1cc2c2c(F)cccc21 (stereo partly specified),IC50,[1],20.8 µM
same,inhibition,[2],55.7%
CN1CCCC1CCn1cc(C2=C(c3c[nH]c4ccccc34)C(=O)NC2=O)c2ccccc21 (stereo unspecified),IC50,[1],8.3 µM
same,inhibition,[2],58.2%
O=C(O)c1cc(NCc2cc(O)ccc2O)ccc1O,inhibition,[4],> 60%
CN1C(=O)C(c2cn(Cc3ccccc3)c3ccccc23)=C(c2cn(Cc3ccccc3)c3ccccc23)C1=O,IC50,[1],78.3 µM
O=C1Nc2ccc(I)cc2C1=Cc1cc(Br)c(O)c(Br)c1,inhibition,[4],> 60%
